# Bioassay records from PubChem BioAssay.
# The list is not random: actives were taken first. Their share in the collection is about 4.7%.
# MrgX1 antag: human MrgX1 receptor antagonism, primary screen | B-score at 10 µM | actives 1.3% (n = 310,000) | Q96LB2 | MRGX1-HEK293 calcium flux, Fluo-4, BAM8-22 antagonism; active compounds read low;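 active means calcium-response B-score plate-corrected more than 3 library SD below zero, starting fluorescence within 5 deviations, no agonist response on first addition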;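 further: peak minus trough fluorescence over baseline after final BAM8-22 challenge near maximal dose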
# MrgX1 ag: agonists of human MrgX1 receptor; Q96LB2; MrgX1-HEK293 cells, Fluo-4 calcium fluorescence, agonist mode; active compounds read high; B-score at 10 µM; actives 0.44% (n = 310,000);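 active means calcium response B-score plate-corrected fluorescence ratio at least 3 library SD, with starting fluorescence B-score inside 5 SD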
#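 Test system: Stable human MrgX1 HEK293 cell line | Schedule: Overnight plating before 1 h dye loading | Read-out basis: Baseline-normalised fluorescence change ratio, B-scored | Detection: Kinetic calcium dye fluorescence, Fluo-4 NW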
# KCC2 mod: modulates chloride dependent transport by human KCC2; actives 2.2% (n = 190,000); AID 1456; KCC2 cells, thallium flux FluoZin-2 fluorescence; B-score of Tl+ flux slope (higher = more flux/activation; lower = inhibition) at 10 µM; Q9H2X9;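 active means thallium flux slope and its plate-corrected score both differing from the plate sample mean at a set confidence after two filtering rounds, in either direction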;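 further: slope of fluorescence scaled to starting intensity during 10 to 20 s after thallium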
# RGS4 pot: RGS4 potentiation or activation. HEK293 M3R/inducible RGS4, carbachol calcium flux Fluo4; active compounds read low. B-score at 10 µM. actives 0.92% (n = 310,000). AID 463111;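 active means B-score of the integrated calcium signal more than 4 SD below the library mean, with starting fluorescence not abnormally high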;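 further: negative B-score means reduced calcium response which marks RGS4 activation or potentiation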
#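 Assay system: HEK293 FlpIn-TREx cells, stable M3R, doxycycline-inducible RGS4 / Probe or stimulus: carbachol, ECmax concentration / Times: overnight RGS4 induction, 30 min dye load 37 °C, 20 min compound RT / Signal: kinetic calcium fluorescence imaging with Fluo4-AM dye, 2 µM / Measure: Agonist-evoked peak-minus-minimum fluorescence over baseline, integrated ratio, B score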
# MrgX1 allo act: allosterically activates human MrgX1 receptor signaling; B-score at 10 µM; MrgX1-HEK293, Fluo-4 calcium flux, FDSS; active compounds read high; AID 588675; actives 0.63% (n = 310,000); Q96LB2;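 active means plate-corrected calcium response at least 3 library SD above typical, normal starting fluorescence, not activating the receptor alone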;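 further: compound read alongside a low EC10 to EC30 dose of BAM8-22 agonist; peak minus trough fluorescence over baseline measured at the second addition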
# RGS4 inh: inhibitors of human RGS4; P49798; HEK293 M3R/RGS4 inducible, Fluo-4 calcium flux; active compounds read high; triggered by carbachol at its EC20; B-score at 10 µM; actives 0.45% (n = 310,000); AID 463165;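 active means B-score, a plate-corrected calcium signal, over three deviations above library mean, with baseline fluorescence within five deviations of library mean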;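 further: RGS4 expression induced by doxycycline in cells with stable M3 receptor; B-score is computed from the integrated fluorescence ratio over baseline after carbachol; higher B-score means a larger calcium signal and so more RGS4 inhibition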
# MrgX1 PAM conf: reconfirmed allosteric activator of human MrgX1 receptor | AID 602413 | activation (ratio percentage), % at 10 µM | MrgX1-HEK293, Fluo-4 calcium fluorescence, FDSS | actives 13% (n = 1,200) | shares compounds with MrgX1 allo act;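 active means ratio at least 3 SD above the weak peptide control, stable starting fluorescence, no direct agonism earlier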;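 further: compound followed by low BAM8-22 agonist challenge near EC20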
# HEK293 Ca flux: counter-screen for MrgX1 antagonists: effect in parental HEK293 cells; Fluo-4 calcium fluorescence, FDSS; fluorescence ratio F(max-min)/F0 at 10 µM; actives 2% (n = 4,000); shares compounds with MrgX1 antag;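 active means duplicate-averaged calcium fluorescence ratio at least three times the standard deviation of buffer wells, a nonspecific response in parental cells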
# HEK293 Ca counter: activity in parental HEK293 cells without MrgX1. shares compounds with MrgX1 antag. fluorescence ratio F(max-min)/F0 at 10 µM. AID 624114. actives 0.4% (n = 4,000). parental HEK293 calcium flux, Fluo-4 fluorescence ratio; active compounds read high;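 active means calcium fluorescence ratio, averaged over duplicates, at least 3 SD of the buffer-well ratio, meaning a nonspecific response in receptor-free cells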;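 further: untransfected parental HEK293 lacking MrgX1 used as counterscreen for MrgX1 allosteric activators; fluorescence change taken during the second addition on a kinetic imager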
# HEK293 Ca cntr2: activity in parental HEK293 cells lacking MrgX1 receptor. Fluo-4 calcium fluorescence (FDSS); active compounds read high. AID 624115. actives 8.7% (n = 4,000). fluorescence ratio F(max-min)/F0 at 10 µM. shares compounds with MrgX1 antag;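 active means calcium fluorescence ratio at least three times the spread of buffer wells, meaning a non-specific response in parental cells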
# * marks the source's active call; other numbers are inactive results; i = inactive; / = not tested or not shown.
SMILES,MrgX1 antag,MrgX1 ag,KCC2 mod,RGS4 pot,MrgX1 allo act,RGS4 inh,MrgX1 PAM conf,HEK293 Ca flux,HEK293 Ca counter,HEK293 Ca cntr2
CCN(CC)CCNc1ccnc2cc(Cl)ccc12,i,i,/,i,i,i,/,/,/,/
C/C(=N\NC(=O)c1ccc(Cl)cc1)c1ccc(Br)s1,i,i,/,i,i,i,/,/,/,/
COc1cccc(COC(=O)C2CCN(C(=O)c3ccc(F)cc3)CC2)c1OC,i,i,/,i,i,i,/,/,/,/
CCOc1ccc(-c2[nH]ncc2-c2ccc(OC)c(OC)c2)c(O)c1,i,i,-0.84,/,18*,/,i,i,i,i
O=C(CSc1nccc(=O)[nH]1)N1CCCc2ccccc21,i,i,0.054,i,i,i,/,/,/,/
O=C(CC1SC(=Nc2cccc3ccccc23)N(Cc2ccccn2)C1=O)Nc1ccccc1Br (centres undefined),i,i,0.5,i,i,i,/,/,/,/
Cc1ccccc1Cn1c(C)nc2ccc([N+](=O)[O-])cc2c1=O,i,i,/,i,i,i,/,/,/,/
Cc1ccc(Nc2nnc(SCC3CCCCO3)s2)cc1 (centres undefined),i,i,0.09,i,8.5*,i,i,i,i,i
O=C(NC(Cc1ccccc1)C(=O)NCCc1ccccn1)c1ccccc1 (centres undefined),i,i,/,i,i,i,/,/,/,/
CC(c1ccon1)N(C)C(=O)c1ccc2nc(Cc3cccc(Cl)c3)oc2c1 (centres undefined),i,i,/,i,i,i,/,/,/,/
COc1ccc(-c2[nH]ncc2-c2ccc3c(c2)OCCO3)c(O)c1,i,i,0.057,/,8*,/,i,i,i,i
Cc1ccc(OS(=O)(=O)c2ccc(N3C(=O)CCC3=O)cc2)cc1,i,i,/,i,i,i,/,/,/,/
Cc1ccccc1/C=N/n1c(COc2ccccc2)n[nH]c1=S,i,i,/,i,i,i,/,/,/,/
O=C(Nc1ccccc1)N(Cc1ccc(Cl)cc1)CC(O)C(F)(F)F (centres undefined),i,i,-0.2,i,6.5*,i,i,i,i,i
Cc1cc(C)c2sc(NC(=O)c3ccc([N+](=O)[O-])o3)nc2c1,i,i,/,i,20*,i,i,i,i,i
CC(C)CC(CO)N1CCN(C(=O)c2cccc(C(F)(F)F)c2)CCC1=O (centres undefined),i,i,0.61,i,10*,i,i,i,i,i
CSCC[C@H](NC(=O)N1CCn2c1nc1ccccc12)C(=O)N1CCCCC1,i,i,/,i,10*,i,i,i,i,i
CC12COC3(C(=O)Nc4ccc(Cl)cc4)CC1CCC32C (centres undefined),i,i,-0.13,i,31*,i,8.2%*,i,i,i
O=C(CN1CCC(C(=O)c2ccc3c(c2)OCCO3)CC1)Nc1ccccc1C(F)(F)F,i,i,/,i,i,i,/,/,/,/
CC(=O)c1sc2nc(C)c3c(c2c1N)CCCC3,i,i,-1.8,i,9.7*,i,i,i,i,i
Cn1nnnc1NCc1ccccc1F,i,i,/,i,i,i,/,/,/,/
Cc1cccc(C)c1OCC(O)CNC(C)c1ccccc1 (centres undefined),i,i,/,i,i,i,/,/,/,/
Oc1ccccc1-c1cc(-c2ccc3c(c2)OCCO3)n[nH]1,i,i,0.16,i,6.9*,i,i,i,i,i
